From ChEMBL document CHEMBL3108701, “Isolation of arginase inhibitors from the bioactivity-guided fractionation of Byrsonima coccolobifolia leaves and stems” (J Nat Prod, 2014) come the findings set out here.

Assay [1] addresses T1, Arginase (Leishmania amazonensis, UniProt O96394). In words: Inhibition of Leishmania amazonensis recombinant arginase expressed in Escherichia coli Rosetta (DE3) pLysS using L-arginine as substrate incubated for 10 mins prior to substrate addition measured after 10 mins by colorimetry.
The target of assay [2] is T1, Arginase. Put plainly: Noncompetitive inhibition of Leishmania amazonensis recombinant arginase expressed in Escherichia coli Rosetta (DE3) pLysS using L-arginine as substrate by Dixon reciprocal plot analysis. The procedure, abridged:
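His-tagged enzyme purified by Ni-NTA then DEAE anion exchange. Urea production from L-arginine measured in 50 mM CHES pH 9.6 at 37 °C. Enzyme was preincubated 10 min with inhibitor at three concentrations plus a no-inhibitor control. Substrate was then added at 6.25–72.0 mM and reacted for 10 min. Urea read by urease/salicylate–hypochlorite colorimetry at 600 nm, in duplicate. Inhibition type and Ki taken from reciprocal plots.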

The target of assay [3] is Arginase (Leishmania amazonensis) (UniProt O96394). Put plainly: Noncompetitive inhibition of Leishmania amazonensis recombinant arginase expressed in Escherichia coli Rosetta (DE3) pLysS using L-arginine as substrate assessed as enzyme-substrate-inhibitor complex by Dixon reciprocal plot analysis. The procedure, abridged: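 Purified recombinant L. amazonensis arginase in 50 mM CHES pH 9.6, 37 °C, with urea read at 600 nm by urease-coupled colorimetry. Three inhibitor concentrations plus an uninhibited control were tested against L-arginine at 6.25–72.0 mM. Inhibition type, Ki and Kis were taken from double-reciprocal plots.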

The term IC50 denotes the midpoint of a concentration-inhibition curve. Regarding `COC1=Cc2c(cc(OC)c3cc(C)c(OC)cc23)C(C)(C)C1=O` [TRIGONOSTEMONE], on Arginase [1], the IC50 came out at 16.6 µM.

Consider `CC(=O)Oc1cc(OC(C)=O)c2c(=O)c(OC(C)=O)c(-c3ccc(OC(C)=O)c(OC(C)=O)c3)oc2c1`, for which the IC50 on Arginase [1] amounted to 121 µM. On to `O=c1c(O)c(-c2ccc(O)cc2)oc2cc(O)cc(O)c12` [KAEMPFEROL], for which, on Arginase [1], the IC50 was determined as 55 µM.

For the molecule `COc1c(O)cc(-c2oc3cc(O)cc(O)c3c(=O)c2O[C@@H]2O[C@@H](C)[C@H](O)[C@@H](O)[C@H]2O)cc1O`, on Arginase [1], the IC50 was 224 µM. Take `COc1cc([C@H]2OC[C@H]3[C@@H]2CO[C@@H]3c2cc(OC)c(O)c(OC)c2)cc(OC)c1O` [SYRINGARESINOL]: on Arginase [1], the IC50 turned out to be 13.7 µM. Regarding `COc1ccc(-c2oc3cc(O)cc(O)c3c(=O)c2O[C@@H]2O[C@@H](C)[C@H](O)[C@@H](O)[C@H]2O)cc1O`, on Arginase [1], the IC50 was 88.1 µM. In general, Ki refers to the dissociation constant of the complex between target and ligand, obtained from inhibition or displacement. With `O=c1c(O)c(-c2cc(O)c(O)c(O)c2)oc2cc(O)cc(O)c12` [MYRICETIN], the Ki at Arginase [2] was 1.2 µM. Moreover, the IC50 at Arginase [1] came to 2.1 µM. For `Oc1cc(O)c2c(c1)O[C@H](c1ccc(O)c(O)c1)[C@@H](O)C2` [CIANIDANOL], in that order: 0.6 µM and 1.7 µM.

For the molecule `COc1cc(-c2oc3cc(OC)c(OC)c(OC)c3c(=O)c2OC)cc(OC)c1OC`, at Arginase [1], the IC50 was 128 µM. Consider `O=c1c(O[C@@H]2O[C@H](CO)[C@@H](O)[C@H](O)[C@H]2O)c(-c2ccc(O)c(O)c2)oc2cc(O)cc(O)c12` [ISOQUERCETIN], for which, on Arginase [1], the IC50 was found to be 2 µM. In addition, in assay [3], the Kis was 6.9 µM.

`C[C@H]1O[C@H](Oc2c(-c3cc(O)c(O)c(O)c3)oc3cc(O)cc(O)c3c2=O)[C@@H](O)[C@@H](O)[C@@H]1O`: at Arginase [2], the Ki was 3.8 µM. For the same molecule, the IC50 at Arginase [1] amounted to 2.4 µM. The Kis in assay [3] came to 1.9 µM. For `Oc1cc(O)c2c(c1)O[C@H](c1ccc(O)c(O)c1)[C@H](O)C2` [(-)-EPICATECHIN], at Arginase [2], the Ki turned out to be 0.2 µM. For the same molecule, on Arginase [1], the IC50 stood at 1.6 µM. As for `C[C@@H]1O[C@@H](Oc2c(-c3ccc(O)c(O)c3)oc3cc(O)cc(O)c3c2=O)[C@H](O)[C@H](O)[C@H]1O` [QUERCITRIN], at Arginase [2], the Ki amounted to 7.9 µM. The IC50 on Arginase [1] is 12.2 µM. In addition, in assay [3], the Kis came to 7.2 µM. With `O=c1c(O)c(-c2ccc(O)c(O)c2)oc2cc(O)cc(O)c12` [QUERCETIN], the IC50 on Arginase [1] amounted to 4 µM.

On to `C[C@@H]1O[C@@H](O[C@@H]2Cc3c(O)cc(O)cc3O[C@H]2c2ccc(O)c(O)c2)[C@H](O)[C@H](O)[C@H]1O`, for which, at Arginase [1], the IC50 was found to be 35.1 µM.
